# According to ChEMBL document CHEMBL2346664, “Synthesis, characterization and in vitro anticancer evaluation of novel 1,2,4-triazolin-3-one derivatives” (2013):
# How the values were obtained:
# Format in all cases: functional
# NCI-H460 [1] = assay: Growth inhibition of human NCI-H460 cells assessed as cell growth at 10 '-5 M after 48 hrs by sulforhodamine B assay; conditions: NCI-H460, 48 h, read-out: Activity
# RPMI-8226 [2] = assay: Growth inhibition of human RPMI8226 cells assessed as cell growth at 10 '-5 M after 48 hrs by sulforhodamine B assay; conditions: RPMI-8226, 48 h, read-out: Activity
# DU-145 = assay: Growth inhibition of human DU145 cells assessed as cell growth at 10 '-6 M after 48 hrs by sulforhodamine B assay; conditions: DU-145, 48 h, read-out: Activity
# ACHN [3] = assay: Growth inhibition of human ACHN cells assessed as cell growth at 10 '-6 M after 48 hrs by sulforhodamine B assay; conditions: read-out: Activity
# How it was run: (§1)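 Percent growth at each of the five concentrations of the 48 h continuous-exposure NCI SRB screen. Drug stocks were in DMSO at 400× the top final concentration and diluted in medium with gentamicin. Growth was calculated as [(Ti-Tz)/(C-Tz)]×100 when Ti ≥ Tz, or [(Ti-Tz)/Tz]×100 when Ti < Tz. Tz plates were fixed at drug addition; untreated wells served as control. Absorbance was read at 515 nm.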
# SK-MEL-28 [4] = assay: Growth inhibition of human SK-MEL-28 cells assessed as cell growth at 10 '-6 M after 48 hrs by sulforhodamine B assay; conditions: SK-MEL-28, 48 h, read-out: Activity
# M14 = assay: Growth inhibition of human M14 cells assessed as cell growth at 10 '-6 M after 48 hrs by sulforhodamine B assay; conditions: M14, 48 h, read-out: Activity
# LOX IMVI = assay: Growth inhibition of human LOXIMVI cells assessed as cell growth at 10 '-6 M after 48 hrs by sulforhodamine B assay; conditions: read-out: Activity
# ACHN [5] = assay: Growth inhibition of human ACHN cells assessed as growth inhibition at 10 uM after 48 hrs by sulforhodamine B assay; conditions: read-out: GI
# How it was run: (§2)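 Percent growth inhibition from the single 10^-5 M NCI-60 screen, reported as 100 minus growth percent. Growth percent was measured after 48 h drug exposure at 37 °C, 5% CO2, using TCA fixation, SRB staining and absorbance at 515 nm, against untreated controls and time-zero plates.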
# [6] = Growth inhibition of human […] cells assessed as growth inhibition at 10 uM after 48 hrs by sulforhodamine B assay; conditions: read-out: GI; how it was run: as §2
# NCI-H226 = assay: Growth inhibition of human NCI-H226 cells assessed as growth inhibition at 10 uM after 48 hrs by sulforhodamine B assay; conditions: NCI-H226, 48 h, read-out: GI
# HT-29 = assay: Growth inhibition of human HT-29 cells assessed as cell growth at 10 '-6 M after 48 hrs by sulforhodamine B assay; conditions: HT-29, 48 h, read-out: Activity
# NCI-H460 [7] = assay: Growth inhibition of human NCI-H460 cells assessed as cell growth at 10 '-6 M after 48 hrs by sulforhodamine B assay; conditions: NCI-H460, 48 h, read-out: Activity
# UACC-257 = assay: Growth inhibition of human UACC257 cells assessed as cell growth at 10 '-7 M after 48 hrs by sulforhodamine B assay; conditions: UACC-257, 48 h, read-out: Activity
# SK-MEL-28 [8] = assay: Growth inhibition of human SK-MEL-28 cells assessed as cell growth at 10 '-7 M after 48 hrs by sulforhodamine B assay; conditions: SK-MEL-28, 48 h, read-out: Activity
# SNB-19 = assay: Growth inhibition of human SNB19 cells assessed as cell growth at 10 '-7 M after 48 hrs by sulforhodamine B assay; conditions: SNB-19, 48 h, read-out: Activity
# SW-620 = assay: Growth inhibition of human SW620 cells assessed as cell growth at 10 '-7 M after 48 hrs by sulforhodamine B assay; conditions: SW-620, 48 h, read-out: Activity
# ACHN [9] = assay: Growth inhibition of human ACHN cells assessed as cell growth at 10 '-4 M after 48 hrs by sulforhodamine B assay; conditions: read-out: Activity; how it was run: as §1
# OVCAR-5 = assay: Growth inhibition of human OVCAR5 cells assessed as cell growth at 10 '-4 M after 48 hrs by sulforhodamine B assay; conditions: OVCAR-5, 48 h, read-out: Activity
# MOLT-4 = assay: Growth inhibition of human MOLT4 cells assessed as cell growth at 10 '-8 M after 48 hrs by sulforhodamine B assay; conditions: MOLT-4, 48 h, read-out: Activity
# RPMI-8226 [10] = assay: Growth inhibition of human RPMI8226 cells assessed as cell growth at 10 '-8 M after 48 hrs by sulforhodamine B assay; conditions: RPMI-8226, 48 h, read-out: Activity
# RXF 393 = assay: Growth inhibition of human RXF393 cells after 48 hrs by sulforhodamine B assay; conditions: RXF 393, 48 h
# IGROV-1 [11] = assay: Growth inhibition of human IGROV1 cells assessed as cell growth at 10 uM after 48 hrs by sulforhodamine B assay; conditions: IGROV-1, 48 h, read-out: Activity
# SR = assay: Growth inhibition of human SR cells assessed as cell growth at 10 '-4 M after 48 hrs by sulforhodamine B assay; conditions: read-out: Activity
# UACC-62 = assay: Growth inhibition of human UACC62 cells after 48 hrs by sulforhodamine B assay; conditions: UACC-62, 48 h
# SF-268 = assay: Growth inhibition of human SF268 cells after 48 hrs by sulforhodamine B assay; conditions: SF-268, 48 h
# CAKI-1 = assay: Growth inhibition of human CAKI-1 cells assessed as growth inhibition at 10 uM after 48 hrs by sulforhodamine B assay; conditions: CAKI-1, 48 h, read-out: GI; how it was run: as §2
# NCI-H522 = assay: Growth inhibition of human NCI-H522 cells assessed as cell growth at 10 '-7 M after 48 hrs by sulforhodamine B assay; conditions: NCI-H522, 48 h, read-out: Activity
# HOP-92 = assay: Growth inhibition of human HOP92 cells assessed as cell growth at 10 '-7 M after 48 hrs by sulforhodamine B assay; conditions: HOP-92, 48 h, read-out: Activity
# MCF7 = assay: Growth inhibition of human MCF7 cells assessed as cell growth at 10 '-8 M after 48 hrs by sulforhodamine B assay; conditions: MCF7, 48 h, read-out: Activity
# TK-10 = assay: Growth inhibition of human TK10 cells assessed as cell growth at 10 '-8 M after 48 hrs by sulforhodamine B assay; conditions: TK-10, 48 h, read-out: Activity
# IGROV-1 [12] = assay: Growth inhibition of human IGROV1 cells assessed as cell growth at 10 '-8 M after 48 hrs by sulforhodamine B assay; conditions: IGROV-1, 48 h, read-out: Activity
# SK-MEL-2 = assay: Growth inhibition of human SK-MEL-2 cells assessed as cell growth at 10 '-8 M after 48 hrs by sulforhodamine B assay; conditions: SK-MEL-2, 48 h, read-out: Activity
# Malme-3M = assay: Growth inhibition of human MALME-3M cells assessed as cell growth at 10 '-8 M after 48 hrs by sulforhodamine B assay; conditions: read-out: Activity
# [13] = read-out: LD50 (the source's name)
structure (smiles),measurement,setting,value
Cc1cc(=O)oc2cc(OCCn3c(C)nn(-c4ccc(Cl)cc4)c3=O)ccc12,growth at 10 µM,NCI-H460 [1],9%
same,growth at 10 µM,RPMI-8226 [2],50%
same,growth at 1 µM,DU-145,96%
same,growth at 1 µM,ACHN [3],95%
same,growth at 1 µM,SK-MEL-28 [4],67%
same,growth at 1 µM,M14,67%
same,growth at 1 µM,LOX IMVI,74%
same,inhibition of growth at 10 µM,ACHN [5],58.1%
same,inhibition of growth at 10 µM,[6],67.1%
same,inhibition of growth at 10 µM,NCI-H226,49.9%
same,growth at 1 µM,HT-29,100%
same,growth at 1 µM,NCI-H460 [7],83%
same,growth at 0.1 µM,UACC-257,101%
same,growth at 0.1 µM,SK-MEL-28 [8],87%
same,growth at 0.1 µM,SNB-19,89%
same,growth at 0.1 µM,SW-620,98%
same,growth at 100 µM,ACHN [9],25%
same,growth at 100 µM,OVCAR-5,45%
same,growth at 0.01 µM,MOLT-4,104%
same,growth at 0.01 µM,RPMI-8226 [10],101%
same,GI50,RXF 393,2760 nM
same,TGI,RXF 393,3000 nM
same,CC50,RXF 393; [13],> 1000 nM
same,growth at 10 µM,IGROV-1 [11],59.7%
same,growth at 100 µM,SR,-13%
same,GI50,UACC-62,1990 nM
same,TGI,UACC-62,> 1000 nM
same,CC50,UACC-62; [13],> 1000 nM
same,GI50,SF-268,1360 nM
same,TGI,SF-268,> 1000 nM
same,CC50,SF-268; [13],> 1000 nM
same,inhibition of growth at 10 µM,CAKI-1,80.5%
same,growth at 0.1 µM,NCI-H522,96%
same,growth at 0.1 µM,HOP-92,83%
same,growth at 0.01 µM,MCF7,98%
same,growth at 0.01 µM,TK-10,94%
same,growth at 0.01 µM,IGROV-1 [12],108%
same,growth at 0.01 µM,SK-MEL-2,104%
same,growth at 0.01 µM,Malme-3M,105%
